Published values from different studies.
Protocols differ between the studies behind these lines.
Target: Serine/threonine-protein kinase 10 (STK10, Homo sapiens, UniProt O94804)

For `COc1ncccc1-c1cnn2ccc(N3CCN(C(=O)OC(C)C)CC3)nc12`, the remaining binding was 63% (binding, competition with immobilised ligand; 1 µM).
For `N#CC1(c2ccccn2)CCN(Cc2cc(C(=O)O)c(=O)n3ccccc23)CC1`, the remaining binding was 100% (cell-free assay, competition with immobilised ligand; 1 µM).
For `COc1cc(Nc2ncc(F)c(Nc3ccc4c(n3)NC(=O)C(C)(C)O4)n2)cc(OC)c1OC`, the inhibition was 100% (binding; 10 µM).
`Nc1ncc(-c2nc(N3CCOCC3)nc(N3CCOCC3)n2)c(C(F)F)n1` gave a remaining binding of 64% (binding, competition with immobilised ligand; 10 µM).
`CC(C)(C)c1cc(C=C(C#N)C#N)cc(Br)c1O` gave a remaining activity of 95.4% (enzyme activity, inhibitor; 0.5 µM).
`Cn1cncc1[C@@](O)(COc1ccc(C#N)cc1-c1ccc(OC(F)(F)F)cc1)c1ccc(C#N)cc1` has a remaining binding of 100% (cell-free assay, competition with immobilised ligand; 1 µM).
`O=c1[nH]c2ccccc2n1C1CCN(Cc2ccc(-c3[nH]c4cc5ncnc5cc4nc3-c3ccccc3)cc2)CC1` has a remaining signal of 92.6% (cell-free assay; 0.5 µM).
For `Cc1nn(C)cc1-c1nc2c(N3CCN(Cc4ccc(Cl)cc4)CC3)c(Cl)cnc2[nH]1`, the remaining binding was 100% (binding, competition with immobilised ligand; 1 µM).
